Bioassay records: PubChem BioAssay, several laboratories
PDI inh = inhibitors of human PDI, primary screen, biochemical, turbidity, single point, plate reader | Protein disulfide-isomerase (Homo sapiens), P07237 | PDI insulin aggregation turbidity, A650, 90 min | inhibition, % at 10 µM | 0.052% of 350,000 active;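 active = mean inhibition across replicates of 30% or more, whatever share of single replicates reach that level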
Target sequence (P07237 whole entry, looked up): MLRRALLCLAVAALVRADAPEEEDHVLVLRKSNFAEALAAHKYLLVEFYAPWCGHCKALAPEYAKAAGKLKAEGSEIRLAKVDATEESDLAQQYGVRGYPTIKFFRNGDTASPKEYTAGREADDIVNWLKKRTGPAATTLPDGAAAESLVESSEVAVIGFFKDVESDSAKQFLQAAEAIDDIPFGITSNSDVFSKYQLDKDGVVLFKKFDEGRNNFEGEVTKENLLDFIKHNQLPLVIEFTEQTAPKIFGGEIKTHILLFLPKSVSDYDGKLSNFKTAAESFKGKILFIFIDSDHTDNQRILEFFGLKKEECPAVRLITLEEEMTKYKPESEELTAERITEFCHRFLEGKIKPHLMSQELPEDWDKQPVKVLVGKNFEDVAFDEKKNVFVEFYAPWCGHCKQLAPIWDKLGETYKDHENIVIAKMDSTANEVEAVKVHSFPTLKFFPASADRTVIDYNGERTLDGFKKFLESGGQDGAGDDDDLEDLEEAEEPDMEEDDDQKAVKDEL
ERp5 inh = inhibitors of ERp5-driven insulin aggregation, primary screen, biochemical, turbidity, absorbance 650 nm, single point; Protein disulfide-isomerase A6 (Homo sapiens), Q15084; 90 min; inhibition, % at 9.99 µM; 0.05% of 350,000 active;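 active = mean replicate inhibition above about 25%, with every replicate also reaching it, limit read from the data, passing the limit was not always enough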
Tb MetRS inh = T. brucei MetRS inhibitors, primary screen, biochemical, luminescence | methionyl-tRNA synthetase (Trypanosoma brucei brucei) | purified T. brucei MetRS, ATP depletion, Kinase-Glo luminescence | inhibition, % at 11.9 µM | 0.4% of 360,000 active | AID 624268, 2012;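 active = inhibition above a per-plate cutoff of the control wells' mean inhibition plus 3 SD, cut at about 5.5% in these data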;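 also: 0% = DMSO wells median and 100% = median of wells with control inhibitor compound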
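assay system = parasite MetRS enzyme | timing = 15 min preincubation, 2 h reaction, all 25 °C | evaluation = percent inhibition relative to median high and low control wells | medium = HEPES buffer containing pyrophosphatase, BSA, spermine, DTT | compound = single dose, 11.9 µM final nominal, 0.9% final DMSO | detection = Kinase-Glo luminescence, ATP depletion format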
Tb MetRS conf = T. brucei MetRS inhibitors, confirmation, biochemical, luminescence | shares compounds with Tb MetRS inh | T. brucei MetRS enzyme, luminescence (ATP depletion) | inhibition, % at 11.9 µM | 93% of 1,400 active | AID 624412, 2012; in the data active = inhibition above about 7%
Jurkat cytotox = Jurkat T cell cytotoxicity, cytotoxicity control for T. brucei MetRS inhibitor project, luminescence, high throughput. shares compounds with Tb MetRS inh. inhibition, % at 8.3 µM. Jurkat cells viability, ATP luminescence. AID 624413, 2012. 12% of 1,400 active; in the data active = inhibition above about 15%;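 also: 0% = vehicle and 100% = reference inhibitor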
Tb MetRS inh FP = T. brucei MetRS inhibitors, orthogonal assay for T. brucei MetRS inhibitor project, biochemical, fluorescence polarization. shares compounds with Tb MetRS inh. purified T. brucei MetRS. inhibition, % at 11.9 µM. 44% of 1,400 active; in the data active = inhibition above about 17%;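 also: 0% = vehicle wells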
Starred values were filed as active, the others as inactive; x = no result shown. A selection: hits, their analogues and other compounds. The true share with any hit is near 0.4%.

SMILES	PDI inh	ERp5 inh	Tb MetRS inh	Tb MetRS conf	Jurkat cytotox	Tb MetRS inh FP
O=C1CC(N2CCC(c3nc4ccccc4[nH]3)CC2)C(=O)N1c1cccc(F)c1 (configuration not stated)	17	0	2	x	x	x
O=C(C[C@@H]1CC[C@H](NC(=O)C2CC2)[C@H](CO)O1)NCC1CC1	x	-4	x	x	x	x
Nc1nc2ccccc2n1CCOc1ccc(Cl)cc1	8	2	26*	45*	2	22*
Clc1ccc(CCNc2ncnc3nc[nH]c23)cc1	2	4	11*	17*	27*	9
COc1cccc(CNc2ccc(S(=O)(=O)Nc3nccs3)cc2)c1O	-4	x	0	x	x	x
CC(C)NC(=O)Nc1ccc2c(c1)C(=O)N([C@@H](C)CO)C[C@@H](C)[C@@H](CN(C)Cc1ccc(C(=O)O)cc1)O2	x	3	x	x	x	x
C[C@@H]1CN([C@H](C)CO)C(=O)c2cc(NC(=O)Nc3ccc(C(F)(F)F)cc3)ccc2O[C@@H](C)CCCCO[C@H]1CN(C)Cc1ccc(C(=O)O)cc1	x	-3	x	x	x	x
O=C(C1CCCCC1)N1CCC(c2nc3ccccc3[nH]2)CC1	14	x	1	x	x	x
CCCC#Cc1cnc2c(c1)C(=O)N([C@@H](C)CO)C[C@@H](C)[C@H](CN(C)C(=O)NCCC)O2	x	-3	x	x	x	x
Nc1c(C(=O)NCc2ccco2)c2nc3ccccc3nc2n1CCc1ccc(F)cc1	-13	x	8.4*	11*	14	10
COc1ccccc1OCC(=O)Nc1cccc(S(=O)(=O)NC2=NCCCCC2)c1	8	7	0	x	x	x
O=C(CNC(=O)c1cccc(Br)c1)N/N=C/c1cccs1	-5	3	6.0*	20*	3	2
Cc1ccccc1NC1=C/C(=N\S(=O)(=O)c2cccs2)c2ccccc2C1=O	-4	x	0	x	x	x
O=C(NCc1nc2ccccc2[nH]1)C1=C[C@H](c2coc3ccccc3c2=O)C[C@H](OCc2ccc(CO)cc2)O1	1	-2	24*	58*	1	32*
C[C@H]1CN([C@@H](C)CO)C(=O)Cc2cc(NC(=O)Nc3ccc(F)cc3)ccc2O[C@H]1CN(C)C(=O)NC1CCCCC1	x	1	x	x	x	x
C[C@H]1CN([C@@H](C)CO)C(=O)Cc2cc(NC(=O)Cn3cnnn3)ccc2O[C@@H]1CN(C)C(=O)Nc1ccc2c(c1)OCO2	x	-7	x	x	x	x
O=C(Nc1ccccc1)Nc1nnc(CSCc2ccccc2Cl)s1	4	5	12*	61*	-1	55*
O=C(O)c1ccc(-n2c(O)c(C=C3N=c4ccccc4=N3)sc2=S)cc1	-7	3	7.8*	33*	-5	11
CCC(=O)N1CC2(CCN(Cc3ccc(F)cc3)CC2)c2c(n(C)c3cc(OC)ccc23)[C@@H]1CO	x	3	x	x	x	x
CC(C)NC(=O)N1CC2(C1)[C@H](c1ccccc1)[C@H](CO)N2C(=O)C1CCC1	x	10	x	x	x	x
CCNC(=O)C[C@@H]1CC[C@H]2[C@@H](COC[C@H](O)CN2C(=O)CC)O1	x	-3	x	x	x	x
C(=NN=Cc1c[nH]c2ccccc12)c1c[nH]c2ccccc12	6	-5	0	x	x	x
COc1ccc(S(=O)(=O)N(C)C[C@H]2Oc3ccc(NS(=O)(=O)c4ccc(C)cc4)cc3C(=O)N([C@H](C)CO)C[C@H]2C)cc1	x	2	x	x	x	x
CNC[C@@H]1OCCCC[C@H](C)Oc2ccc(NC(=O)NC(C)C)cc2C(=O)N([C@H](C)CO)C[C@H]1C	x	-3	x	x	x	x
CCOc1ccc(S(=O)(=O)c2c[nH]c3ccc(C)cc3c2=O)cc1	6	5	4	x	x	x
SMILES	PDI inh	ERp5 inh	Tb MetRS inh	Tb MetRS conf	Jurkat cytotox	Tb MetRS inh FP
O=C(NC1CCCCC1)N1CCCC(c2nc3ccccc3[nH]2)C1 (configuration not stated)	4	x	9.2*	16*	-2	9
O=C(O)Cn1c(O)c(C=Nc2ccccc2)sc1=S	3	x	0	x	x	x
COc1ccc(CNC(=O)CSc2nnc3c(n2)[nH]c2ccc(OC)cc23)cc1	2	-4	7.6*	35*	-1	22*
CCN(CC)c1ccc(-n2c(O)c(C=C3N=c4ccccc4=N3)sc2=S)cc1	3	x	0	x	x	x
Cc1ccc(CNC(=O)CSc2nnc3c(n2)[nH]c2ccccc23)cc1	-41	-2	16*	69*	4	45*
C[C@H]1CN([C@@H](C)CO)C(=O)c2cc(NS(=O)(=O)c3cn(C)cn3)ccc2O[C@@H]1CN(C)Cc1ccncc1	x	2	x	x	x	x
Cc1ccc(C)c(C(=O)Nc2nc3ccccc3[nH]2)c1	-1	-6	0	x	x	x
OCC1(Cc2ccccc2Cl)CCN(C/C=C/c2ccccc2)CC1	9	-3	7.2*	19*	5	4
CC1(C)CC(=O)C2=C(C1)OC1=C(C(=O)CC(C)(C)C1)C2c1ccc(O)c([N+](=O)[O-])c1	-4	-13	-1	x	x	x
Oc1c(Cl)cc(Cl)cc1CNc1nc2ccccc2[nH]1	4	3	93*	108*	0	102*
COc1ccc(N(C)S(=O)(=O)c2cccc(C(=O)Nc3nc4ccccc4[nH]3)c2)cc1	13	-3	0	x	x	x
CO[C@H]1CN(C)C(=O)c2ccc(NC(=O)C3CC3)cc2OC[C@H](C)N(C(=O)NC(C)C)C[C@H]1C	x	3	x	x	x	x
C[C@@H]1CN([C@@H](C)CO)C(=O)Cc2cc(NC(=O)Cc3ccccc3)ccc2O[C@H]1CN(C)C(=O)Nc1ccc(C(F)(F)F)cc1	x	-2	x	x	x	x
Cc1cc(=O)c2ccccc2[nH]1	0	x	-1	x	x	x
CCc1ccccc1OCC(=O)Nc1cccc(S(=O)(=O)NC2=NCCCCC2)c1	0	8	20*	40*	4	18*
O=C(NC1CC1)C1=C[C@@H](c2coc3ccccc3c2=O)C[C@@H](OCc2ccc(CO)cc2)O1	4	0	0	x	x	x
O=C(C(=O)N1CCCc2ccccc21)c1c[nH]c2ccccc12	9	6	8.2*	13*	7	3
CO[C@H](CN(C)S(=O)(=O)c1ccc(C)cc1)[C@H](C)CN(C(=O)Nc1ccccc1F)[C@H](C)CO	x	2	x	x	x	x
C[C@@H]1CN([C@H](C)CO)S(=O)(=O)c2ccc(-c3ccc(C(=O)N(C)C)cc3)cc2O[C@@H]1CN(C)C(=O)C1CCC1	x	11	x	x	x	x
COc1cccc(NC(=O)N[C@@H]2C=C[C@@H](CC(=O)Nc3ccccc3)O[C@@H]2CO)c1	x	3	x	x	x	x
Cc1ccc2nc(N/C(=N/S(=O)(=O)c3cccs3)c3ccccc3Cl)sc2c1	3	-9	6.8*	13*	4	8
CSc1ccc(S(=O)(=O)NCc2ccccc2Cl)cc1	-5	x	0	x	x	x
